This passage reports MIC, Activity and IC50 results from ChEMBL document CHEMBL1156148, “Isolation, structure and biological activities of platencin A(2)-A(4) from Streptomyces platensis” (Bioorg Med Chem, 2010).

Each structure is given as a SMILES string. Values after ≈ are worked out from the molar mass of the structure shown.

In test [1] the test system is Enterococcus faecalis. Briefly: Antibacterial activity against Enterococcus faecalis CL8516 after 20 hrs by NCCLS method. The class given is functional. To be noted: CL8516, 20 h. The gist of the method: (§1)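 Twofold serial broth dilution in cation-adjusted Mueller Hinton broth per NCCLS guidelines. Inoculum 10^5 CFU/mL, incubated at 37 °C for 20 h with compound in growth medium. MIC taken as the lowest concentration preventing visible growth.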

For test [2], the system named is Staphylococcus aureus. Briefly: Antibacterial activity against Staphylococcus aureus Lin after 20 hrs by NCCLS method in presence of 50 % serum. The format is functional.
In test [3] the test system is Staphylococcus aureus. Kind of test: Antibacterial activity against Staphylococcus aureus Smith after 20 hrs by NCCLS method. The class given is functional. In a few lines: as §1
Test [4] has as its system Staphylococcus aureus. Briefly: Antibacterial activity against Staphylococcus aureus expressing FabF antisense plasmid S1-1941 assessed as minimum concentration required to produce differential zone of clearance after 18 hrs by antisense two-plate differential sensitivity cellular assay relative to control. The format is functional. The gist of the method: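 S. aureus RN450 carrying the fabF antisense plasmid S1–1941, plus a vector-only control strain, grown 18–20 h at 37 °C in LB with 34 µg/mL chloramphenicol. Seeded at 1:1000 of OD 3.0 into LB agar with 0.2% glucose and 15 µg/mL chloramphenicol; antisense plates also got 50 mM xylose. Samples added to agar wells, incubated 18 h at 37 °C, and zones measured. MDC was found by twofold serial dilution.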

Test [5] is described as follows: Inhibition of Staphylococcus aureus FAS2 assessed as 2-[14C]malonyl-CoA incorporation after 90 mins by scintillation counting. The gist of the method: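 Partially purified S. aureus fatty-acid synthesis enzyme mix (1.26 µg) preincubated 20 min at room temperature with serially diluted compound. Buffer: 100 mM sodium phosphate pH 7.0, EDTA, NADPH, NADH, DTT, β-mercaptoethanol, 20 µM octanoyl-CoA (or lauroyl-CoA), 4% DMSO, 5 µM ACP. Started with 4 µM final [2-14C]malonyl-CoA, run 90 min at 37 °C, stopped with perchloric acid, and counted by scintillation on phospholipid-coated flash plates.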

In test [6] the test system is Bacillus subtilis. Briefly: Antibacterial activity against Bacillus subtilis MB964 after 20 hrs by NCCLS method. The class given is functional. The conditions noted are these: MB964, 20 h. The gist of the method:
as §1

Test [7] relates to Haemophilus influenzae. Kind of test: Antibacterial activity against Haemophilus influenzae MSD2261 after 20 hrs by NCCLS method. The conditions noted are these: MSD2261, 20 h. The format is functional. In a few lines:
as §1

For test [8], the system named is Escherichia coli. Briefly: Antibacterial activity against wild type Escherichia coli MB2884 after 20 hrs by NCCLS method. The class given is functional. The conditions noted are these: MB2884, 20 h. The gist of the method: as §1
The subject of test [9] is Escherichia coli. Kind of test: Antibacterial activity against envelope disrupted Escherichia coli MB5746 after 20 hrs by NCCLS method. The class given is functional. To be noted: MB5746, 20 h. In a few lines:
as §1

In test [10] the test system is Candida albicans. Briefly: Antifungal activity against Candida albicans after 20 hrs by NCCLS method. The format is functional. In a few lines:
as §1

Test [11] concerns HeLa. Briefly: Cytotoxicity against human HeLa cells by MTT assay. The format is functional, cell-based. In general terms: Tetrazolium dyes change colour on reduction, which living cells bring about.

Usually IC50 stands for the concentration that inhibits the measured activity by half. Take `C[C@@]1(O)C[C@@]23C=CC(=O)[C@@](C)(CCC(=O)Nc4c(O)ccc(C(=O)O)c4O)[C@@H]2C[C@@H]1CC3` [PLATENCIN A4]: the MIC in [1], in test [2], in [3], in [6], in test [7] and in test [8] was > 64 µg/mL in each case. In addition, the results for the MIC in test [9] and in test [10] were 32 µg/mL (≈ 72.2 µM) and > 64 µg/mL, respectively. Further, the Activity in [4] amounted to 100 µg/mL. The IC50 in test [5] was 25.1 µg/mL (≈ 56.6 µM); in test [11], > 100 µM.

For `C=C1[C@H]2CC[C@@]3(C=CC(=O)[C@@](C)(CCC(=O)Nc4c(O)ccc(C(=O)O)c4O)[C@@H]3C2)[C@H]1O` [PLATENCIN A3], the MIC in test [1] was 64 µg/mL (≈ 145 µM); in test [2], > 64 µg/mL; in [3], 16 µg/mL (≈ 36.2 µM); in test [6], 64 µg/mL (≈ 145 µM); in test [7] it was 64 µg/mL (≈ 145 µM); in test [8], > 64 µg/mL. In addition, the results for the MIC in [9] and in test [10] were 16 µg/mL (≈ 36.2 µM) and > 64 µg/mL, respectively. Also, the Activity in test [4] came out at 20 µg/mL. The IC50 in test [5] is 7.1 µg/mL (≈ 16.1 µM); in test [11] it was > 100 µM.

For the molecule `C=C1C[C@@]23C=CC(=O)[C@@](C)(CCC(=O)Nc4c(O)ccc(C(=O)O)c4O)[C@@H]2C[C@@H]1CC3` [PLATENCIN], the MIC in [1] was 2 µg/mL (≈ 4.7 µM); in test [2] it was 8 µg/mL; in test [3] it was 0.5 µg/mL (≈ 1.18 µM); in [6] it was 1 µg/mL (≈ 2.35 µM); in [7], 64 µg/mL (≈ 150 µM); in test [8], > 64 µg/mL. The values for the MIC in test [9] and in test [10] were 2 µg/mL (≈ 4.7 µM) and > 64 µg/mL, respectively. Further, the Activity in test [4] came to 0.2 µg/mL. Besides, the figures for the concentration for half-maximal inhibition (IC50) in test [5] and in test [11] were 12 µg/mL (≈ 28.2 µM) and 86 µM, respectively.
